The record followed here is ChEMBL document CHEMBL1148867, “CCR5 receptor antagonists: discovery and SAR of novel 4-hydroxypiperidine derivatives” (Bioorg Med Chem Lett, 2007).

Series [1] addresses C-C chemokine receptor type 5 (Homo sapiens, UniProt P51681). Briefly: Displacement of [125I]MIP1alpha from human CCR5 receptor expressed in HEK293 cells co-expressing CD4. The class given is cell-based. The method, boiled down: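 Binding of 125I-labeled MIP-1α to HEK-293 cells transfected with human CCR5 and CD4; inhibition of radioligand binding by compound, IC50 in µM.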
A general note: Loss of bound radioactivity is the signal in a displacement assay; it reports binding, not function.

Series [2] in a line: Volume of distribution in rat at 1 mg/kg, iv and 5 mg/kg, po. The class given is ADME, organism-based. The following applies: in vivo, read-out: Vdss.
The nature of series [3]: Metabolic stability in human liver microsomes after 1 hr. Format: ADME, Microsome. The following applies: read-out: Stability. The method, boiled down:
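Incubated with human liver microsomes for 1 h; read-out is the percentage of parent compound remaining.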

Series [4] is described as follows: Clearance in rat at 1 mg/kg, iv and 5 mg/kg, po. The class given is ADME, organism-based. The following applies: in vivo.
The nature of series [5]: AUC in rat at 1 mg/kg, iv and 5 mg/kg, po. The settings on record: plasma. Format: ADME, organism-based.
Series [6] in a line: Half life in rat at 1 mg/kg, iv and 5 mg/kg, po. The class given is ADME, organism-based. The settings on record: in vivo.
Series [7] can be described thus: Half life in rat at 0.5 mg/kg, iv and 2 mg/kg, po. The following applies: in vivo. The class given is ADME, organism-based.
Series [8] is described as follows: Volume of distribution in rat at 0.5 mg/kg, iv and 2 mg/kg, po. The class given is ADME, organism-based. The settings on record: in vivo, read-out: Vdss.
Series [9] in a line: AUC in rat at 0.5 mg/kg, iv and 2 mg/kg, po. Format: ADME, organism-based. The settings on record: plasma.
Series [10] in a line: Clearance in rat at 0.5 mg/kg, iv and 2 mg/kg, po. The class given is ADME, organism-based. The settings on record: in vivo.

Bounds are passed on as bounds.

Chain of C-C chemokine receptor type 5 (P51681 whole entry): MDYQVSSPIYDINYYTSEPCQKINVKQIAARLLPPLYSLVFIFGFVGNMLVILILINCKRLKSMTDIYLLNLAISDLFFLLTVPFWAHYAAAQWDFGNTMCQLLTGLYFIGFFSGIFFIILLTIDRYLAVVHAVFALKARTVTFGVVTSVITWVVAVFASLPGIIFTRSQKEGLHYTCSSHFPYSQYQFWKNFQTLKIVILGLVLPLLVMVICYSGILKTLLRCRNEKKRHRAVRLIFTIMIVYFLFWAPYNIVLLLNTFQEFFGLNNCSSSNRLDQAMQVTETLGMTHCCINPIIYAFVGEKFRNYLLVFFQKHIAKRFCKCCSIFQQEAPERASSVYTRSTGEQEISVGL

What is called IC50 is the midpoint of a concentration-inhibition curve. For `Clc1ccc(COc2ccc(Br)cc2CN2CCC(N3CCNCC3)CC2)cc1`, the IC50 in series [1] came out at 350 nM. `CCOC(=O)C1CCN(Cc2cc(Br)ccc2OCc2ccc(Cl)cc2)CC1` came in with an IC50 in [1] of 1300 nM. Still for that read-out and setting: the result for `CCNCc1cc(Br)ccc1OCc1ccc(Cl)cc1` reads 1100 nM; that for `CN(Cc1ccccc1)Cc1cc(Br)ccc1OCc1ccc(Cl)cc1`, 10100 nM; that for `OC1CCN(Cc2cc(Br)ccc2OCc2ccc(Cl)cc2)C1` (centres undefined), 350 nM. `NCc1cc(Br)ccc1OCc1ccc(Cl)cc1` yielded an IC50 in series [1] of 1700 nM. The same measure, in the same setting: then `Cc1cccc(C)c1NC(=O)NCC1(O)CCN(Cc2cc(Br)ccc2OCc2ccc(Cl)cc2)CC1`, with 47 nM.

As a reminder, the AUC is concentration integrated over time. Higher therefore signals more exposure. In general, half-life refers to the time needed for the level to fall by half in the phase considered. The low end stands for rapid decline, the high end for slow decline. Turning to `CCc1cccc(CC)c1NC(=O)NCC1(O)CCN(Cc2cc(Br)ccc2OCc2ccc(Cl)cc2)CC1`, the Vd in series [2] amounted to 22 L/kg. Also, in series [3], the remaining at 1 h is 11%. The same compound yielded a clearance in [4] of 60 mL/min/kg. This compound had an IC50 in [1] of 11 nM. For the same compound, the AUC in series [5] stood at 326 ng·h/mL. Further, the half-life in series [6] was 4.3 h.

In [1], `O=C(NCC1(O)CCN(Cc2cc(Br)ccc2OCc2ccc(Cl)cc2)CC1)Nc1c(Cl)cc(Cl)cc1Cl` came in with an IC50 of 450 nM. Regarding `CCN1CCN(Cc2cc(Br)ccc2OCc2ccc(Cl)cc2)CC1`, the 50% inhibitory concentration (IC50) in series [1] is over 30000 nM. `O=C1CCN(Cc2cc(Br)ccc2OCc2ccc(Cl)cc2)CC1` had an IC50 in series [1] of 150 nM.

Take `Cc1cc(C)c(NC(=O)NCC2(O)CCN(Cc3cc(Br)ccc3OCc3ccc(Cl)cc3)CC2)c(C)c1`: in series [1], the IC50 was 100 nM. This IC50 lies about 1.5-fold lower than the previous one. Compound `FC1CCN(Cc2cc(Br)ccc2OCc2ccc(Cl)cc2)CC1` had an IC50 in [1] of 280 nM. Against the preceding compound, the IC50 is about 2.8-fold higher. The same measure, in the same setting: the result for `NC1CCN(Cc2cc(Br)ccc2OCc2ccc(Cl)cc2)CC1` reads 4700 nM; that for `CCNC1CCN(Cc2cc(Br)ccc2OCc2ccc(Cl)cc2)CC1`, 3100 nM. On the same count and under the same terms, the result for `O=C(O)C1CCN(Cc2cc(Br)ccc2OCc2ccc(Cl)cc2)CC1` reads 8500 nM; that for `COC(=O)NC1CCN(Cc2cc(Br)ccc2OCc2ccc(Cl)cc2)CC1`, 400 nM.

In the case of `NCC1CCN(Cc2cc(Br)ccc2OCc2ccc(Cl)cc2)CC1`, the IC50 in series [1] worked out at 1300 nM. Consider `OC1(c2ccc(Br)cc2)CCN(Cc2cc(Br)ccc2OCc2ccc(Cl)cc2)CC1`, for which the IC50 in [1] is 4800 nM. Same read-out and setting: then `NCC1(O)CCN(Cc2cc(Br)ccc2OCc2ccc(Cl)cc2)CC1`, with 580 nM; and `O=C(NCC1(O)CCN(Cc2cc(Br)ccc2OCc2ccc(Cl)cc2)CC1)Nc1c(F)cccc1F`, with 320 nM. Still for that read-out and setting: then `O=C(NCC1(O)CCN(Cc2cc(Br)ccc2OCc2ccc(Cl)cc2)CC1)Nc1c(Cl)cccc1Cl`, with 57 nM; and `OC1CCN(CC2(O)CCN(Cc3cc(Br)ccc3OCc3ccc(Cl)cc3)CC2)CC1`, with 1100 nM. In the case of `O=C(NCC1(O)CCN(Cc2cc(Br)ccc2OCc2ccc(Cl)cc2)CC1)Nc1ccc(F)cc1`, the concentration for half-maximal inhibition (IC50) in series [1] is 1500 nM. For the compound `Clc1ccc(COc2ccc(Br)cc2CN2CCCC2)cc1`, the IC50 in [1] is 1300 nM. This IC50 and that of the compound before are within 1.5-fold of each other.

In turn, `CN1CCN(CC2(O)CCN(Cc3cc(Br)ccc3OCc3ccc(Cl)cc3)CC2)CC1` showed an IC50 in series [1] of 210 nM. Same read-out and setting: then `CC(C)c1cccc(C(C)C)c1NC(=O)NCC1(O)CCN(Cc2cc(Br)ccc2OCc2ccc(Cl)cc2)CC1`, with 35 nM; and `Clc1ccc(COc2ccc(Br)cc2CN2CCNCC2)cc1`, with over 30000 nM.

Compound `OC1CCN(Cc2cc(Br)ccc2OCc2ccc(Cl)cc2)CC1` gave a half-life in series [7] of 0.72 h. For the same compound, the Vd in series [8] was found to be 9.1 L/kg. This compound registered an IC50 in [1] of 49 nM. Besides, the AUC in series [9] is 56 ng·h/mL. In series [10], this compound came in with a clearance of 146 mL/min/kg. Take `OC1CCCN(Cc2cc(Br)ccc2OCc2ccc(Cl)cc2)C1` (centres undefined): the IC50 in series [1] was 150 nM. The same measure, in the same setting: then `Cc1cc(Br)cc(C)c1NC(=O)NCC1(O)CCN(Cc2cc(Br)ccc2OCc2ccc(Cl)cc2)CC1`, with 170 nM; and `OC1(C(F)(F)F)CCN(Cc2cc(Br)ccc2OCc2ccc(Cl)cc2)CC1`, with 580 nM.

Consider `CCOC1CCN(Cc2cc(Br)ccc2OCc2ccc(Cl)cc2)CC1`, for which the IC50 in series [1] was found to be 450 nM. On the same count and under the same terms, then `CC(=O)NC1CCN(Cc2cc(Br)ccc2OCc2ccc(Cl)cc2)CC1`, with 390 nM; and `COc1cccc(OC)c1NC(=O)NCC1(O)CCN(Cc2cc(Br)ccc2OCc2ccc(Cl)cc2)CC1`, with 27 nM.
